# Test results published in ChEMBL document CHEMBL1133719, “Synthesis and preliminary biological evaluations of CC-1065 analogues: effects of different linkers and terminal amides on biological activity” (J Med Chem, 2000).
# Legend:
# [1] = organism: Mus musculus; experiment: (§1) Hematological effects in female CDF1 mice at the dose of […], in red blood cells
# [2] = organism: Mus musculus; experiment: (§2) Hematological effects in female CDF1 mice at the dose of 30 mg, in white blood cells; assay type: functional
# Outline: (§3)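 Non-tumour-bearing female CDF1 mice, 10 per group. Drug was dissolved in DMSO, diluted in 30% DMSO/0.5% glucose, and given as a single ip dose on day 1. Blood was sampled on day 27 for WBC, platelet, RBC and MCHC measurements. Values are medians of 10 mice, with saline or vehicle controls.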
# [3] = organism: Mus musculus; experiment: animal or person
# [4] = Minimal drug concentration necessary to inhibit incorporation of [3H]thymidine in U937 Leukemia cells; assay type: functional, cell-based, Homo sapiens
# [5] = organism: Mus musculus; experiment: Antitumor activity in mice bearing L1210 leukemia at a dose of 30 ug / kg; assay type: functional
# Outline: (§4)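 Female CDF1 mice, 10 per group, got 100 L1210 cells ip on day 0. Drug in DMSO was diluted with 30% DMSO in 0.5% glucose and dosed ip on days 1, 5 and 9. Long-term (60-day) survivors are given as percent of the group.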
# [6] = organism: Mus musculus; experiment: Mean corpuscular hemoglobin concentration (MCHC); assay type: functional; outline: as §3
# [7] = organism: Mus musculus; experiment: as §1; assay type: functional
# Outline: (§5)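 Non-tumor-bearing female CDF1 mice, 10 per group. Drugs were dissolved in DMSO, diluted in 30% DMSO/0.5% glucose, and given as a single ip dose on day 1 (doses per kg). Blood was sampled on day 27 for WBC, platelet, RBC and MCHC counts. Values are medians of 10 mice.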
# [8] = organism: Mus musculus; experiment: Hematological effects in female CDF1 mice at the dose of […], in platelets; assay type: functional; outline: as §5
# [9] = tested on: Mus musculus; experiment: Antitumor activity in female CDF1 mice bearing L1210 Leukemia at the dose of 30 ug/kg and survivors (60-day) was expressed; assay type: functional; outline: as §4
# [10] = organism: Mus musculus; experiment: Hematological effects in female CDF1 mice, in red blood cells; assay type: functional; outline: as §5
# [11] = organism: Mus musculus; experiment: as §2; assay type: functional; outline: as §5; remark: listed apart in the source
# [12] = organism: Mus musculus; experiment: Hematological effects in female CDF1 mice, in platelets; assay type: functional; outline: as §5
# [13] = organism: Mus musculus; experiment: Hematological effects in female CDF1 mice at the dose of 30mg, in red blood cells; assay type: functional; outline: as §3
# [14] = organism: Mus musculus; experiment: Hematological effects in female CDF1 mice at the dose of 30 mg, in platelet cells; assay type: functional; outline: as §3
# [15] = tested on: L1210; experiment: Antitumor activity in mice bearing L1210 Leukemia at the dose of 30 ug/kg; survivors for 30 days was reported; assay type: functional, Mus musculus
# [16] = tested on: L1210; experiment: Antitumor activity was tested in BDF1 male mice bearing L1210 Leukemia, at the dose of 42 ug/kg; survivors for 30 days was reported; assay type: functional, Mus musculus
# Outline: (§6)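 Male BDF1 mice, 4-6 weeks old, 6 per group, were given 10⁵ L1210 cells ip on day 0. Drug in DMF was diluted in 30% DMSO/0.5% glucose and given ip on days 1, 5 and 9. %ILS = (T/C − 1) × 100 on median survival of dying animals only; 30-day survivors noted separately. Group weight change was taken from day 0 to the lowest-weight day.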
# [17] = tested on: L1210; experiment: Antitumor activity was tested in BDF1 male mice bearing L1210 Leukemia, at the dose of 70 ug/kg; activity expressed as 30-day survivors; assay type: functional, Mus musculus; outline: as §6
# [18] = tested on: L1210; experiment: Antitumor activity was tested in BDF1 male mice bearing L1210 Leukemia, at the dose of 25 ug/kg; survivors for 30 days was reported; assay type: functional, Mus musculus; outline: as §6
# [19] = tested on: L1210; experiment: Antitumor activity was tested in Mice (bearing L1210 leukemia) and body weight change between days 0 and days 12 (when the animal weight was the lowest) was estimated at a dose of 42 ug/kg; assay type: functional, Mus musculus; outline: as §6
# [20] = tested on: L1210; experiment: Antitumor activity was tested in mice (bearing L1210 leukemia) and body weight change between days 0 and days 12 (when the animal weight was the lowest) was estimated at a dose of 25 ug/kg; assay type: functional, Mus musculus; outline: as §6
# [21] = tested on: Mus musculus; experiment: Anti tumor activity was tested in mice and percent increase of life span at a dose of 70 ug/kg; assay type: functional; outline: as §6
# [22] = tested on: Mus musculus; experiment: Antitumor activity was tested in mice and percent increase of life span at a dose of 25 ug/kg was reported; assay type: functional
# [23] = tested on: Mus musculus; experiment: Hematological effects in female CDF1 mice at the dose of 50ug/Kg, in white blood cells; assay type: functional; outline: as §3
# [24] = Hematological effects in female CDF1 mice platelet cells at the dose of 50ug/Kg, in platelets; assay type: functional, Mus musculus; outline: as §3
# [25] = Compound was administered to non-tumor bearing female CDF1 mice to estimate Mean corpuscular hemoglobin concentration (MCHC); assay type: functional, Mus musculus
# Outline: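 Non-tumor-bearing female CDF1 mice, 10 per group, received one ip dose on day 1 (DMSO stock diluted in 30% DMSO/0.5% glucose). Blood was sampled on day 27 for hematology, including MCHC; values are medians of 10 mice.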
# [26] = Hematological effects in female CDF1 mice RBCs at the dose of 50ug/Kg, in red blood cells; assay type: functional, Mus musculus, Erythrocyte; outline: as §3
# [27] = tested on: Mus musculus; experiment: Anti tumor activity was tested in mice and percent increase of life span at a dose of 42 ug/kg; assay type: functional; outline: as §6
# [28] = tested on: L1210; experiment: Antitumor activity was tested in Mice (bearing L1210 leukemia) and body weight change between days 0 and days 12 (when the animal weight was the lowest) was estimated at a dose of 70 ug/kg; assay type: functional, Mus musculus; outline: as §6
# [29] = organism: Mus musculus; experiment: Antitumor activity in mice bearing B16BL6 melanoma at a dose of 10(ug/mL); survivors for 90 days was reported; assay type: functional
# Outline: (§7)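 B16BL6 cells were cultured as monolayers, and 10⁶ cells were injected ip on day 0 into female BDF1 mice (4-6 weeks, 8 per group). Drug in dimethylacetamide was diluted in DMA/Cremophor/water (1:5:44) and 0.1 mL given ip on days 1, 5 and 9. %ILS came from median survival of dying animals; 90-day survivors were counted; mean weight change covered days 1-10.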
# [30] = organism: Mus musculus; experiment: Antitumor activity in mice bearing B16BL6 melanoma at a dose of 5(ug/mL); survivors for 90 days was reported; assay type: functional; outline: as §7
# [31] = organism: Mus musculus; experiment: Mean body weight change between days 1 and 10; assay type: functional
# Outline: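 Female BDF1 mice (4-6 weeks old, 8 per group) were inoculated ip with 10⁶ B16BL6 melanoma cells on day 0. Drugs in dimethylacetamide were diluted in DMA:Cremophor:water (1:5:44) and given ip at 0.1 mL on days 1, 5 and 9 (doses per kg). Read-outs were %ILS = (T/C − 1) × 100 on median survival of dying animals only, mean body weight change from day 1 to day 10 (g/mouse), and 90-day survivors.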
structure (smiles),measurement,setting,value
O=P1(N(CCCl)CCCl)NCCCO1 (configuration not stated) [CYCLOPHOSPHAMIDE ANHYDROUS],RBC,[1],7.67 10e6 ul-1
same,WBC,[2],11.22 10e3 ul-1
same,ILS at 0.125 mg/kg,[3],173%
CC(=O)Nc1ccc2[nH]c(C(=O)N3CC(CCl)c4c3cc(O)c3ccccc43)cc2c1 (configuration not stated),IC50,[4],3 nM
CCCC(=O)Nc1ccc2oc(C(=O)Nc3ccc4[nH]c(C(=O)N5CC(CCl)c6c5cc(O)c5ccccc65)cc4c3)cc2c1 (configuration not stated),Survivors,[5],20%
same,IC50,[4],0.008 nM
CC(=O)O[C@H]1C(=O)[C@@]2(C)[C@H]([C@H](OC(=O)c3ccccc3)[C@]3(O)C[C@H](OC(=O)[C@H](O)[C@@H](NC(=O)c4ccccc4)c4ccccc4)C(C)=C1C3(C)C)[C@]1(OC(C)=O)CO[C@@H]1C[C@@H]2O [PACLITAXEL],MCHC,[6],36.5 g/dL
same,RBC,[7],8.33 10e6 ul-1
same,WBC,[2],13.4 10e3 ul-1
same,Platelet,[8],1.04 10e6 ul-1
same,Survivors,[9],0%
C[S+](C)[O-].OC[C@H]1O[C@H](O)[C@H](O)[C@@H](O)[C@@H]1O,MCHC,[6],34.45 g/dL
same,RBC,[10],8.5 10e6 ul-1
same,WBC,[11],12.85 10e3 ul-1
same,Platelet,[12],1.16 10e6 ul-1
CS(=O)(=O)OCCCCOS(C)(=O)=O [BUSULFAN],RBC,[13],8.45 10e6 ul-1
same,WBC,[11],7 10e3 ul-1
same,Platelet,[14],0.71 10e6 ul-1
CC(=O)Nc1ccc2oc(C(=O)Nc3ccc4[nH]c(C(=O)N5CC(CCl)c6c5cc(O)c5ccccc65)cc4c3)cc2c1 (configuration not stated),IC50,[4],0.4 nM
O=c1[nH]cc(F)c(=O)[nH]1 [FLUOROURACIL],MCHC,[6],35.4 g/dL
same,RBC,[13],8.82 10e6 ul-1
same,WBC,[11],12.4 10e3 ul-1
same,Platelet,[14],1.24 10e6 ul-1
CC(=O)Nc1ccc2oc(C(=O)Nc3ccc4[nH]c(C(=O)N5CC6CC67C5=CC(=O)c5ccccc57)cc4c3)cc2c1 (configuration not stated),No. of survivors,[15],60
same,No. of survivors,[16],1
same,No. of survivors,[17],0
same,No. of survivors,[18],0
same,Weight change,[19],18%
same,Weight change,[20],23%
same,ILS at 0.07 mg/kg,[21],93%
same,ILS at 0.025 mg/kg,[22],53%
same,WBC,[23],13.95 10e3 ul-1
same,IC50,[4],0.2 nM
same,Platelet,[24],1.01 10e6 ul-1
same,MCHC,[25],35.5 g/dL
same,RBC,[26],7.81 10e6 ul-1
same,ILS at 0.042 mg/kg,[27],80%
same,Weight change,[28],-15%
CC(=O)Nc1ccc2[nH]c(/C=C/C(=O)N3CC(CCl)c4c3cc(O)c3ccccc43)cc2c1 (configuration not stated),IC50,[4],0.9 nM
COc1cccc2c1C(=O)c1c(O)c3c(c(O)c1C2=O)C[C@@](O)(C(=O)CO)C[C@@H]3O[C@H]1C[C@H](N)[C@H](O)[C@H](C)O1 [DOXORUBICIN],No. of survivors,[29],2
same,No. of survivors,[30],0
same,Weight,[31],0.5 g
